Paper PMC3137751 (Biochemistry, 2010)
Numbering of substitutions follows the chain as printed. In names and notes the source's numbering stands. Several values for one entry are separate records, joined by “and”; a condition that tells them apart may be missing. Identical values can stand only once. Marks after values point to notes of the source that are not given here.

Legend:
^-5IDH1/IDH2 enzyme = target: T1, ^-5IDH1/IDH2 enzyme (Saccharomyces cerevisiae, UniProt P28241+P28834); assay: Ligand protection from diamide-induced inactivation; type: biochemical, yeast
T1 sequence (P28834 17-360 limits assumed): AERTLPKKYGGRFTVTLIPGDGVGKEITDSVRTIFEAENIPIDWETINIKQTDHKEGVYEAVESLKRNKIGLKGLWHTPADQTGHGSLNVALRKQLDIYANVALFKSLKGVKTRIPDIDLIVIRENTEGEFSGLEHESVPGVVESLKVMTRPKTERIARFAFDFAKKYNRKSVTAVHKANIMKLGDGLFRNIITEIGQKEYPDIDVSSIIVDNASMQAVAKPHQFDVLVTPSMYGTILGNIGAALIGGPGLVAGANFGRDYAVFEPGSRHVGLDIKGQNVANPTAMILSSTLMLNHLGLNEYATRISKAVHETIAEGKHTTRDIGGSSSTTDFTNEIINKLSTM
T1 sequence (P28241 16-369): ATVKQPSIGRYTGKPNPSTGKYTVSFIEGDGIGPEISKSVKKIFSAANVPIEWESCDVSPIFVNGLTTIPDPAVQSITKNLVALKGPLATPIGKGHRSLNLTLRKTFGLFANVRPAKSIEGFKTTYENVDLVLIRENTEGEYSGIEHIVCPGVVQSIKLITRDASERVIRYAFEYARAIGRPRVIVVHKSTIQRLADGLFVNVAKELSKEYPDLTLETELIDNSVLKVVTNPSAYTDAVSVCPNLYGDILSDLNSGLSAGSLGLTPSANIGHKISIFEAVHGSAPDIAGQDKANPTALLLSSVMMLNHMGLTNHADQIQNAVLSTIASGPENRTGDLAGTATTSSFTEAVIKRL

[1] = target: T2, wild-type IDH1/IDH2 enzyme (Saccharomyces cerevisiae, UniProt P28241+P28834); assay: as above; type: biochemical, yeast
T2 sequence (P28834 12-360): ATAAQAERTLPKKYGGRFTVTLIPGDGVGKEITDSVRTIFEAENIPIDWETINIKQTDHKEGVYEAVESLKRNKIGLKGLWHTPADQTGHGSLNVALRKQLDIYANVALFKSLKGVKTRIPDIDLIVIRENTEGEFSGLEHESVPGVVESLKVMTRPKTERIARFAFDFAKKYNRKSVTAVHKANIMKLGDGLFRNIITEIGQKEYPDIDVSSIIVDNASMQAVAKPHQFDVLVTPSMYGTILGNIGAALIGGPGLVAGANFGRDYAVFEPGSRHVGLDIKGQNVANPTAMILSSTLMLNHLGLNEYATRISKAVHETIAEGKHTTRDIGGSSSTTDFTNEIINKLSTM
T2 sequence (P28241 16-369): T1 sequence (P28241 16-369)

[2] = target: ^-5IDH1/IDH2 enzyme (truncated, octameric) (Saccharomyces cerevisiae, UniProt P28241+P28834); assay: Diamide inhibition of catalytic activity; type: biochemical, yeast
IDH1/IDH2 enzyme = target: T3, IDH1/IDH2 enzyme (Saccharomyces cerevisiae, UniProt P28241+P28834); type: biochemical, yeast; conditions: no or low concentration (10 μM) of diamide, 2 h
T3 sequence (P28834 12-360): T2 sequence (P28834 12-360)
T3 sequence (P28241 16-369): T1 sequence (P28241 16-369)
In short: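 Affinity-purified His-tagged enzyme (1 μM in 50 mM Tris-HCl pH 7.4) is treated 2 h on ice with 0 or 10 μM diamide. Then 3.5 μg samples are run on […] and stained with Coomassie blue to see the IDH2 Cys-150 disulfide band.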

IDH1^G15D/IDH2 enzyme = target: T4, IDH1^G15D/IDH2 enzyme (Saccharomyces cerevisiae, UniProt P28241+P28834, G26D); type: biochemical, yeast; conditions: 10 μM diamide, 2 h
T4 sequence (P28834 12-360 G26D): T2 sequence (P28834 12-360) with G15D
T4 sequence (P28241 16-369): T1 sequence (P28241 16-369)

[3] = target: IDH1^G15D/IDH2 enzyme (tetrameric) (Saccharomyces cerevisiae, UniProt P28241+P28834, G26D); assay: Diamide inhibition of catalytic activity; type: biochemical, yeast
Sequence of IDH1^G15D/IDH2 enzyme (tetrameric) (P28834 12-360 G26D, one chain of several): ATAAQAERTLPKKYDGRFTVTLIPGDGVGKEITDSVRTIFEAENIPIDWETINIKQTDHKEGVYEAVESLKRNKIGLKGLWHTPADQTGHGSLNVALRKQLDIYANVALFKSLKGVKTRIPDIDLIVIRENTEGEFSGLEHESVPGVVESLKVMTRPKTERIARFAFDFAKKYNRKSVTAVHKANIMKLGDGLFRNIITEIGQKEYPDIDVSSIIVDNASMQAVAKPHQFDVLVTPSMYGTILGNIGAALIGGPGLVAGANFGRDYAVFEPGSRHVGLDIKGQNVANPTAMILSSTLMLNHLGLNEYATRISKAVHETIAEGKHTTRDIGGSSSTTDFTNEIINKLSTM

[4] = target: ^-5IDH1^G15D/IDH2 enzyme (tetrameric) (Saccharomyces cerevisiae, UniProt P28241+P28834, G26D); assay: Diamide inhibition of catalytic activity; type: biochemical, yeast
Sequence of ^-5IDH1^G15D/IDH2 enzyme (tetrameric) (P28834 17-360 G26D, one chain of several): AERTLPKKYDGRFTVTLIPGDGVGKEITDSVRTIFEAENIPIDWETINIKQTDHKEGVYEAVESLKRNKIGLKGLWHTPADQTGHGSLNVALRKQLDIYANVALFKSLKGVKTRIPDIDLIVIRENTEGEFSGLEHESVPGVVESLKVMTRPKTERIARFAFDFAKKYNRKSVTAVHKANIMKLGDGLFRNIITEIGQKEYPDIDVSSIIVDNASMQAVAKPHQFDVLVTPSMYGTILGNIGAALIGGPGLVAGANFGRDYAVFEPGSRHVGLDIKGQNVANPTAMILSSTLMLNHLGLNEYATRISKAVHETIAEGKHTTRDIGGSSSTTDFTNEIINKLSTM

[5] = target: T5, IDH1/IDH2 enzyme (wild-type, octameric) (Saccharomyces cerevisiae, UniProt P28241+P28834); assay: Diamide inhibition of catalytic activity; type: biochemical, yeast
T5 sequence (P28834 12-360): T2 sequence (P28834 12-360)
T5 sequence (P28241 16-369): T1 sequence (P28241 16-369)
In short: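 Purified His-tagged enzyme (E. coli BL21-Gold (DE3), IPTG-induced, Ni-NTA purified) at 1 μM in 50 mM Tris-HCl pH 7.4 is held 2 h on ice with a range of diamide concentrations from a fresh water stock. Activity is then assayed (40 mM Tris-HCl pH 7.4, 1 mM D-isocitrate, 4 mM MgCl2, 0.5 mM NAD+; NADH formation, 24 °C). Untreated activity is set as 100%, and the 50% value is read from the graphs.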

[6] = target: ^-5IDH1^D168K/IDH2 enzyme (tetrameric) (Saccharomyces cerevisiae, UniProt P28241+P28834, D179K); assay: Diamide inhibition of catalytic activity; type: biochemical, yeast
Sequence of ^-5IDH1^D168K/IDH2 enzyme (tetrameric) (P28834 17-360 D179K, one chain of several): as the sequence (P28834 17-360 G26D, one chain of several) above, with D10G, D163K counted along it

[7] = substrate: O=C(O)C[C@H](C(=O)O)[C@@H](O)C(=O)O; assay: Apparent S0.5 for isocitrate; type: biochemical; conditions: pH 7.4; 24.0 °C
SEC = target: the molecule itself; assay: SEC
[8] = target: T6, Yeast NAD+-specific isocitrate dehydrogenase (IDH) (Saccharomyces cerevisiae, UniProt P28241+P28834); assay: Kinetic analyses: isocitrate saturation velocity curves of purified IDH enzymes; type: biochemical; conditions: 100 μM AMP
T6 sequence (P28834 12-360): T2 sequence (P28834 12-360)
T6 sequence (P28241 16-369): T1 sequence (P28241 16-369)
In short: (§1)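 His-tagged IDH purified by Ni2+-NTA, stored at −20 °C in elution buffer with 20% glycerol, quantified by A280. Assays at 24 °C used 40 mM Tris-HCl pH 7.4, 4 mM MgCl2 and 0.5 mM NAD+. D-isocitrate was varied 0–5 mM, with or without 100 μM AMP, and NADH formation was followed. Apparent S0.5 and Hill coefficients came from saturation curves, Vmax as maximum velocity per mg, over two independent experiments.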

[9] = test system: Yeast NAD+-specific isocitrate dehydrogenase (IDH); assay: as above; type: biochemical
In short: as §1

cross-linking = target: the molecule itself; assay: cross-linking
[10] = 2 h, read-out: reduction in activity

O=C(O)CC(O)(CC(=O)O)C(=O)O [citrate]
effect of citrate preincubation on diamide inhibition (^-5IDH1/IDH2 enzyme; increasing citrate (0 to 100 mM), 4 mM MgCl2, 100 μM AMP before 0.16 mM diamide): essentially no effect | effect of citrate preincubation on diamide inhibition ([1]; 100 mM citrate, 4 mM MgCl2, 100 μM AMP for 15 min before 0.5 mM diamide): no inhibition by diamide was observed

CN(C)C(=O)/N=N/C(=O)N(C)C [diamide]
IC50 [2]: 160 µM | increase in sensitivity to diamide relative to the IDH1/IDH2 enzyme ([2]; ^-5IDH1/IDH2 vs IDH1/IDH2, 120 min): ~ 3 fold and 3 fold | formation of IDH2 Cys-150 disulfide bond (IDH1/IDH2 enzyme): no formation of this bond | formation of IDH2 Cys-150 disulfide bond (IDH1^G15D/IDH2 enzyme): most of the IDH2 subunit is present as the disulfide bond form | inhibition at 160 µM (^-5IDH1/IDH2 enzyme; [10]): 43% | IC50 [3]: 6.5 µM | inhibition at 500 µM [1, 10]: 63% | IC50 [4]: 7.5 µM | IC50 [5]: 500 µM | IC50 [6]: 13 µM

B1: truncated ^-5IDH1/IDH2 enzyme (complex, yeast)
chain 1: T1 sequence (P28834 17-360 limits assumed)
chain 2: T1 sequence (P28241 16-369)
K0.5 [7]: 0.52/0.11 (±0.04/0.01) mM | stoichiometry N (SEC): 8

B2: ^-5IDH1^G15D/IDH2 enzyme (complex, yeast)
chain 1: T1 sequence (P28834 17-360 limits assumed) with G10D
chain 2: T1 sequence (P28241 16-369)
K0.5 [7]: 0.64/0.14 (±0.03/0.04) mM | stoichiometry N (SEC): 4

B3: IDH1/IDH2: wild-type yeast NAD+-specific isocitrate dehydrogenase, octamer of IDH1 and IDH2 subunits, histidine tag on IDH1 (protein)
chain 1: T2 sequence (P28834 12-360)
chain 2: T1 sequence (P28241 16-369)
modifications: left off: histidine tag, C-terminal, kept
increase in the apparent affinity for isocitrate in the presence of AMP [8]: ~ 5 fold | Hill coef. with respect to isocitrate, − AMP ([9]; absence of AMP): 3.1 | Vmax (apparent), + AMP ([9]; isocitrate velocity saturation curve, presence of 100 μM AMP): 32.3/32.3 (±0.7/0.4) ^b units/mg | Hill coef. with respect to isocitrate, + AMP ([9]; presence of 100 μM AMP): 3.5

B4: IDH2 subunit (natural protein, yeast)
chain: T1 sequence (P28241 16-369)
binding result (cross-linking): binds
